ARFGAP1 inhibitor: inhibitors of rat ARFGAP1. AID 651572. Q62848. inhibition, % at 16.5 µM. Arfgap1-stimulated ARF1 GTP hydrolysis, GDP FP detection. hit rate 0.26% among 360,000;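 active means inhibition above a per-plate limit, mean inhibition of low control wells plus 3 SD, cut at about 25% in these data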;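 further: 0% = DMSO wells with enzyme and 100% = wells lacking Arfgap1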
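Assay system: purified rat His6-Arfgap1 residues 1-136 (GAP domain); Reagent: human Δ17 ARF1 bound to GTP; Dosing: 16.5 µM single point, 1.26% DMSO; Times: GTP hydrolysis reaction 2 h at 25 °C; Signal: FP, GDP Alexa 633 tracer displaced from anti-GDP antibody, 620/688 nm; Measure: % inhibition from polarization.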
ASAP1 GAP inh: blocks human ASAP1-stimulated Arf1 GTP hydrolysis; inhibition, % at 16.5 µM; GDP FP detection; hit rate 0.19% among 360,000; Q9ULH1; in the data active means inhibition above about 25%;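 further: 0% = vehicle with enzyme and substrate and 100% = no enzyme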
HNF4A DNA FP: change in binding of human HNF4 alpha to DNA. AID 1224865. hit rate 0.3% among 360,000. HNF4a-FITC DNA binding, fluorescence polarization, 1 h. activity change, % at 10 µM. P41235; in the data active means activity change above about 30%, passing the limit was not always enough
CSN deneddyl inh: inhibitors of human CSN-mediated cullin deneddylation. Q92905. Purified CSN, SCF-Nedd8-OG deneddylation, fluorescence polarization. inhibition, % at 12.5 µM. hit rate 0.38% among 360,000;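 active means pattern-corrected inhibition above about 35%, with an unprinted fluorescence ratio check between 0.5 and 1.5, limit read from the data, passing the limit was not always enough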;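 further: 0% = enzyme with substrate and 100% = substrate without enzyme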
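Assay system: Purified human Csn5 enzyme expressed in HEK293T cells | Amount: Enzyme 0.24 nM | Measured by: Fluorescence polarization readout | Medium: Tris/NaCl/DTT buffer, pH 7.5 | Compound dosing: One concentration, 12.5 µM, 0.25% DMSO | Times: 90 min incubation of compound, enzyme and substrate at room temperature | Control set: no-enzyme wells high, enzyme-with-substrate wells low | Read-out: % inhibition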
ASAP1 inh confirm: ASAP1 inhibition confirmed; shares compounds with ASAP1 GAP inh; ASAP1-stimulated Arf1 GTPase, GDP fluorescence polarization; inhibition, % at 16.5 µM; hit rate 37% among 620;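 active means mean inhibition over triplicates exceeds the hit threshold derived for the earlier primary screening run, cut at about 25% in these data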
ARFGAP1 inh conf: rat ARFGAP1 inhibition, confirmed; shares compounds with ARFGAP1 inhibitor; ARFGAP1-stimulated ARF1 GTP hydrolysis, GDP tracer FP; inhibition, % at 16.5 µM; hit rate 30% among 890; AID 651608;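 active means average inhibition over triplicates above the hit cutoff set in the earlier primary screen, cut at about 25% in these data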;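 further: 0% = Arfgap1 plus ARF1-GTP with DMSO and 100% = wells lacking Arfgap1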
CSN deneddyl val: Csn5 (human) deneddylation inhibition, single-concentration validation | inhibition, % at 16.6 µM | shares compounds with CSN deneddyl inh | hit rate 62% among 540 | AID 720654 | Csn5 deneddylation of SCF-Nedd8OG, fluorescence polarization, 90 min; in the data active means inhibition above about 50%;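 further: 0% = DMSO with enzyme and 100% = no enzyme wells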
MMP-2 counter: blocks human MMP-2 in a CSN deneddylation counter-screen; shares compounds with CSN deneddyl inh; hit rate 33% among 540; inhibition, % at 16.6 µM; recombinant MMP-2, FRET substrate fluorescence, 60 min; AID 720655;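 active means corrected plate-normalized z-score of 5 or more, or -5 or less, or inhibition of 15% or more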;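 further: plate controls were DMSO wells with enzyme for no effect and buffer wells lacking MMP-2 for full effect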
Target sequence (P08253 whole entry, looked up): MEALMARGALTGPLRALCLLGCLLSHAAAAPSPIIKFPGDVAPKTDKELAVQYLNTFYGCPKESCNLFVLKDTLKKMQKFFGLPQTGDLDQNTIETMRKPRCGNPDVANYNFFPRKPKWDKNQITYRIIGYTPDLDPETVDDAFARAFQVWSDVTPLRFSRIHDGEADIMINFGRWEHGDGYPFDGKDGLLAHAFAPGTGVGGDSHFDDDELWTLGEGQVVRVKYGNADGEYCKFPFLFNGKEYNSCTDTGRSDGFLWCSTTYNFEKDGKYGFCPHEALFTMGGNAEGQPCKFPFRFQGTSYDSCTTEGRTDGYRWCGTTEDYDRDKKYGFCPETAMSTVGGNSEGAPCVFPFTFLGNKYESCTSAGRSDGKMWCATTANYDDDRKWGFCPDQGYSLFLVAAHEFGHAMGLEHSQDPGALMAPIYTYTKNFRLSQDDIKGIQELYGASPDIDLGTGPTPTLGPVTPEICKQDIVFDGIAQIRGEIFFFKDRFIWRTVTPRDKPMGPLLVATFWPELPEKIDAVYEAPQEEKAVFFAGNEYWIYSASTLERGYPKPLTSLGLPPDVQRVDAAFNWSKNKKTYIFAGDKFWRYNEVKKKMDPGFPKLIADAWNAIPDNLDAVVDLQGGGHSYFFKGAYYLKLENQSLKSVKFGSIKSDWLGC
Thrombin counter: counter-screen for CSN deneddylation inhibitors: bovine thrombin inhibition. bovine thrombin cleavage of Ub4-pepOG, fluorescence polarization. shares compounds with CSN deneddyl inh. hit rate 49% among 540. inhibition, % at 16.6 µM;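 active means inhibition at or above a set limit, with a fluorescence interference ratio between 0.5 and a set maximum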
Starred values were filed as active, the others as inactive; . = not tested or not shown; + = active, no number; ! = not active in a repeat. Only some compounds are listed: those with a hit (about 0.95% of all), similar ones and a draw of the others.

SMILES	ARFGAP1 inhibitor	ASAP1 GAP inh	HNF4A DNA FP	CSN deneddyl inh	ASAP1 inh confirm	ARFGAP1 inh conf	others
Cc1ccn2c(=O)c(C(=O)NC3CCCCC3C)c(O)nc2c1 (stereo not drawn)	10	-3	-3	-1	.	.
Cc1ccc(Cn2c(C(C)Nc3nc(-c4ccc(C)cc4)cs3)nc3cc(Cl)c(Cl)cc32)cc1 (stereo not drawn)	8	12	-44	38*	.	.	CSN deneddyl val=55*;MMP-2 counter=15*;Thrombin counter=8
COc1ccc(/C=C2\C(=O)NC(=S)N2C(=O)c2ccc(F)cc2)cc1	-11	25*	72*	65*	7	.	MMP-2 counter=-38*;Thrombin counter=-53
COc1ccc(CNC(=O)c2sc(=O)n(Cc3ccc(-c4ccccc4)cc3)c2C)cc1OC	26*	23	1	-4	.	16
Cc1nnc(NC(=O)CSc2ncnc3c2cnn3-c2ccccc2C)s1	12	-4	-1	-1	.	.
COc1ccc(OC)c(Nc2nnc(C)c(=O)[nH]2)c1	-7	7	.	.	.	.
COc1cc(/C=N\NC(=O)c2ccc(C)nc2)ccc1OC(=O)c1ccc2c(c1)OCO2	29*	29*	1	0	38*	75*
Clc1ccc(Cn2cc(/C=N/n3cnnc3)c3ccccc32)c(Cl)c1	60*	44*	3	1	51*	77*
Nc1[nH]c(C(=O)c2ccccc2)c(-c2ccc(Cl)cc2F)c1C(=O)NCCc1c[nH]c2ccccc12	-7	7	.	.	.	.
CCOC(=O)C1=C(C)N[C@@]2(O)c3ccccc3C(=O)[C@@]12O	-2	2	-4	2	.	.
N=c1c(C(=O)NCc2ccco2)cc2c(=O)n3ccccc3nc2n1Cc1ccc(Cl)cc1	-1	-9	0	1	.	.
COc1ccccc1C(=O)NC1CCCCN(C)C1=O (stereo not drawn)	-9	6	.	.	.	.
COc1ccc(NC(=S)Nc2ccc3nsnc3c2)cc1	15	33*	-4	49*	9	.	CSN deneddyl val=94*;MMP-2 counter=30*;Thrombin counter=-28
O=C(Nc1ccc(Nc2ccncc2)cc1)c1ccc(Nc2ccnc3ccc([N+](=O)[O-])cc23)cc1[N+](=O)[O-]	74*	15	5	54*	.	+	MMP-2 counter=36*;Thrombin counter=-14
Cc1nc2ccc(N=NC3=C(O)CC(C)(C)CC3=O)cc2s1	5	-4	4	-3	.	.
C=CCN(CC=C)CCCOc1ccc(C)cc1OC	46*	51*	-1	2	0	-7
c1ccc(-n2cnc3ccccc32)nc1	5	7	-1	-3	.	.
c1ccc(-c2csc3ncnc(N4CCN(Cc5ccc6c(c5)OCO6)CC4)c23)cc1	1	3	5	-3	.	.
Cc1ccc2nc(SCC(=O)N3CCCCCC3)nc(=O)n2c1	62*	44*	0	1	44*	77*
CCN1CCN(Cc2ccc(NC(=O)c3cc(NC(=O)c4cncc(-c5ccc(C#N)cc5)c4)cc(OC)c3)cc2C(F)(F)F)CC1	67*	57*	45*!	138*!	75*	108*	CSN deneddyl val=-74;MMP-2 counter=17*;Thrombin counter=5
CCN(CC)c1ccc(C(=C2C=CC(=[N+](CC)CC)C=C2)c2ccc(N(CC)CC)cc2)cc1	36*	18	1	-2	.	24
Cc1ccc2nc(SCC(=O)N3CCCCC3)nc(=O)n2c1	48*	29*	-2	3	33*	57*
C[C@@H]1CN([C@@H](C)CO)C(=O)c2cc(Br)cnc2O[C@@H]1CN(C)S(=O)(=O)c1ccc(F)cc1	10	7	-5	2	.	.
CCN1CCN(Cc2c(O)ccc3c(=O)c(-c4ccccc4OC)coc23)CC1	-6	3	1	6	.	.
O=C(N[C@H](C(=O)N1CCC[C@H]1C(=O)NCc1ccccc1)C1CCCCC1)c1ccc(Cl)c(Cl)c1	-3	-3	.	.	.	.
SMILES	ARFGAP1 inhibitor	ASAP1 GAP inh	HNF4A DNA FP	CSN deneddyl inh	ASAP1 inh confirm	ARFGAP1 inh conf	others
O=C(NC1(O)C(=O)c2ccccc2C1=O)c1ccccc1	37*	53*	-1	12	21	3
COc1ccc(CC(=O)Nc2c(C(=O)N3CCN(c4ncccn4)CC3)oc3ccccc23)cc1	-5	-5	2	3	.	.
CC(C)C[C@H](NC(=O)c1ccc(Cl)c(Cl)c1)C(=O)N1CCC[C@H]1C(=O)NCc1ccccc1	-6	-3	.	.	.	.
C#CCOCCOCCOCCNc1nc(N2CCN(C(=O)C([C@@H](C)O)n3cc([C@@H](N)CCCCN)nn3)CC2)nc(N2CCN(C(=O)[C@H](CCC(=O)O)n3cc([C@@H](N)[C@H](C)CC)nn3)CC2)n1 (stereo partly drawn)	-3	-5	-1	3	.	.
COC(=O)c1ccc(NC(=O)c2ccc(NC(=O)c3ccco3)cc2)cc1	39*	26*	102*	67*	38*	52*	CSN deneddyl val=104*;MMP-2 counter=6;Thrombin counter=-6
O=C(N/N=C/c1ccccn1)c1cc(-c2ccc3ccccc3c2)n[nH]1	29*	14	0	41*	.	100*	MMP-2 counter=20*;Thrombin counter=17*
CC(C(=O)N1CCCCC1)N(C)CC(=O)Nc1ccc(F)c(F)c1F (stereo not drawn)	26*	0	2	4	.	5
COc1ccc(OC)c(Nc2cc3ccccc3c(=O)[nH]2)c1	27*	30*	7	26	16	17
COc1ccc([N+](=O)[O-])cc1NC(=O)c1ccc(-n2nc(C)cc2C)cc1	35*	26*	6	0	39*	71*
O=C(N/N=C/c1cccc([N+](=O)[O-])c1)c1ccc(Br)cc1	10	22	7	12	.	.
CC1=[N+](C)c2ccc3ccccc3c2C1(C)C	31*	26*	2	5	22	18
COc1ccccc1NC(=O)CSc1nc(=O)n2cc(C)ccc2n1	31*	0	-2	-2	.	23
COC(=O)/C=C1\OCc2ccccc21	-14	-12	2	0	.	.
O=C(O)c1cc(NN=Nc2cccc([N+](=O)[O-])c2)cc([N+](=O)[O-])c1	48*	29*	2	2	81*	94*
CCN(CC)CCOC(=O)c1ccc(N/C=C(/C#N)c2nc(-c3ccc(OC)c(OC)c3)cs2)cc1	115*	71*	207	126*	184*	196*	CSN deneddyl val=-30;MMP-2 counter=-42*;Thrombin counter=14
O=c1[nH]c(Nc2ccccc2)cc2ccccc12	33*	25*	-1	24	13	-1
O=C(N[C@@H](Cc1cccnc1)C(=O)N1CCC[C@H]1C(=O)NCc1ccccc1)c1ccc(Cl)cc1Cl	1	4	.	.	.	.
CC(C)N(C(=O)[C@H]1C[C@H](CC(=O)NCc2ccco2)C(=O)N2CCc3c([nH]c4ccc(Cl)cc34)[C@]12C)C(C)C	-7	0	-3	-1	.	.
COc1ccc(-c2nn(C)c3sc(C(=O)NCCN(C)C)cc23)cc1OC	33*	26*	-3	2	54*	54*
O=C1NC[C@H](Cc2ccc(O)cc2)N(CCc2cccc(F)c2)C1=O	-10	-1	-2	0	.	.

Bioassay records as filed in PubChem.
